Test results published in ChEMBL document CHEMBL4196041 (Eur J Med Chem, 2018).
pIC50: −log10 of the molar value. Each block holds one molecule with its values, some of them ahead of it.

Experiments:
[1] = target: T1, 3',5'-cyclic-AMP phosphodiesterase 4B (Homo sapiens, UniProt Q07343); assay: Inhibition of human PDE4B by ELISA
[2] = target: 3',5'-cyclic-AMP phosphodiesterase 4D (Homo sapiens, UniProt Q08499); assay: Inhibition of human PDE4D by ELISA
Homo sapiens = species on record: Homo sapiens; assay: Selectivity ratio of IC50 for human PDE4D to IC50 for human PDE4B
[3] = target: T1, 3',5'-cyclic-AMP phosphodiesterase 4B; assay: Inhibition of PDE4B (unknown origin) assessed as increase in cAMP level by measuring cAMP level after 3 hrs by cell based ELISA
[4] = target: T1, 3',5'-cyclic-AMP phosphodiesterase 4B; assay: Inhibition of PDE4B (unknown origin) assessed as reduction in TNFalpha level after 1.5 hrs by cell based ELISA; conditions: concentration not given here
[5] = Half life in Wistar rat liver S9 fraction at 20 uM in presence of NADPH by HPLC-UV analysis; assay type: ADME, subcellular
Method in brief: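 Phase I stability in liver S9 (9,000× g) from male Wistar rats, prepared at 0–4°C. […] Stopped with cold acetonitrile plus chlorzoxazone internal standard. Centrifuged, then intact compound quantified by HPLC-UV; t1/2 and CLint derived from this.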

[6] = Intrinsic clearance in Wistar rat liver S9 fraction at 20 uM in presence of NADPH by UPLC-MS/MS analysis; assay type: ADME, subcellular
[7] = Half life in Sprague-Dawley rat at 1 mg/kg, sc administered as single dose by UPLC-MS/MS analysis; assay type: ADME, organism-based; conditions: in vivo
[8] = Tmax in Sprague-Dawley rat at 1 mg/kg, sc administered as single dose by UPLC-MS/MS analysis; assay type: ADME, organism-based; conditions: in vivo
[9] = Cmax in Sprague-Dawley rat at 1 mg/kg, sc administered as single dose by UPLC-MS/MS analysis; assay type: ADME, organism-based; parameters: dose 1 mg/kg, route subcutaneous; conditions: in vivo
[10] = AUC (0 to t) in Sprague-Dawley rat at 1 mg/kg, sc administered as single dose by UPLC-MS/MS analysis; assay type: ADME, organism-based; conditions: in vivo
[11] = AUC (0 to infinity) in Sprague-Dawley rat at 1 mg/kg, sc administered as single dose by UPLC-MS/MS analysis; assay type: ADME, organism-based; parameters: dose 1 mg/kg, route subcutaneous, time infinity; conditions: in vivo
[12] = Drug metabolism in Wistar rat liver S9 fraction assessed as aromatic hydroxylation of benzathiazole moiety at 20 uM in presence of NADPH by UPLC-MS/MS analysis; assay type: ADME, subcellular; conditions: s9, 20 µM
[13] = Metabolic stability in Wistar rat liver S9 fraction assessed as parent compound remaining at 20 uM in presence of NADPH by UPLC-MS/MS analysis; assay type: ADME, subcellular; conditions: read-out: Stability
[14] = Drug level in Wistar rat liver S9 fraction treated with N-(benzo[d]thiazol-6-yl)-3-(cyclopropylmethoxy)-4-(difluoromethoxy)benzamide at 20 uM in presence of NADPH by UPLC-MS/MS analysis; assay type: ADME, subcellular; conditions: s9, 20 µM
[15] = Protein binding in human plasma after 5 hrs by equilibrium dialysis method; assay type: ADME, cell-free; conditions: read-out: PPB (converted)
Method in brief: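 Equilibrium dialysis across a cellulose membrane (MWCO 12-14 kDa) against isotonic PBS pH 7.4, with human plasma, 37°C for 5 hr. Compound in the plasma and buffer compartments measured by validated RP-HPLC-UV. %Bound = [1 − (buffer conc/plasma conc)] × 100.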

[16] = Drug metabolism in Wistar rat liver S9 fraction assessed as 3-(cyclopropylmethoxy)-4-(difluoromethoxy)-N-(2-hydroxybenzo[d]thiazol-6-yl)benzamide formation at 20 uM in presence of NADPH by UPLC-MS/MS analysis; assay type: ADME, subcellular; conditions: s9, 20 µM
[17] = Drug metabolism in Wistar rat liver S9 fraction assessed as N-(4-amino-3-mercaptophenyl)-3-(cyclopropylmethoxy)-4-(difluoromethoxy)benzamide formation at 20 uM in presence of NADPH by UPLC-MS/MS analysis; assay type: ADME, subcellular; conditions: s9, 20 µM
[18] = target: T1, 3',5'-cyclic-AMP phosphodiesterase 4B; assay: Inhibition of PDE4B (unknown origin) assessed as increase in cAMP level after 3 hrs by cell based ELISA relative to roflumilast

Chain of 3',5'-cyclic-AMP phosphodiesterase 4D (Q08499 whole entry): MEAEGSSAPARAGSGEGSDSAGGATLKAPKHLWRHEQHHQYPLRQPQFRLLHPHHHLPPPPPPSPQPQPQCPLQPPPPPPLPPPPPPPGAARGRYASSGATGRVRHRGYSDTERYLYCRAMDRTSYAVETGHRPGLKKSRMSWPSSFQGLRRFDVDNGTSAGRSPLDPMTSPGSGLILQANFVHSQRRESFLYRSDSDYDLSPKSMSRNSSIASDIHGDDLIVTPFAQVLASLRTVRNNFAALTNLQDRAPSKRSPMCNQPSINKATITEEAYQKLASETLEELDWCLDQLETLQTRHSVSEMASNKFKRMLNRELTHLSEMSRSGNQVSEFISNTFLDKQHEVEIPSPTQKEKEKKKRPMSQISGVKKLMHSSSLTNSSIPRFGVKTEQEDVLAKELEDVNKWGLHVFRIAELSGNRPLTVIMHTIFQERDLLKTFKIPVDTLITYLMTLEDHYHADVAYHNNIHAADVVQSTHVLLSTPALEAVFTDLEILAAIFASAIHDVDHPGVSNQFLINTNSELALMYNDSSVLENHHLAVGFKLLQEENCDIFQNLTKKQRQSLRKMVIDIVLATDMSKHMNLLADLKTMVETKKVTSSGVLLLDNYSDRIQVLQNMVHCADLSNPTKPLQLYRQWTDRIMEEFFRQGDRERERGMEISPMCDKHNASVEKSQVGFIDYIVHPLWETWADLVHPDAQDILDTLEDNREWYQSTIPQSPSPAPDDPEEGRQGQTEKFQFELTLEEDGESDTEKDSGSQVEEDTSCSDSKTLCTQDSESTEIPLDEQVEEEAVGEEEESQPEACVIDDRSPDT
T1 sequence (Q07343 whole entry): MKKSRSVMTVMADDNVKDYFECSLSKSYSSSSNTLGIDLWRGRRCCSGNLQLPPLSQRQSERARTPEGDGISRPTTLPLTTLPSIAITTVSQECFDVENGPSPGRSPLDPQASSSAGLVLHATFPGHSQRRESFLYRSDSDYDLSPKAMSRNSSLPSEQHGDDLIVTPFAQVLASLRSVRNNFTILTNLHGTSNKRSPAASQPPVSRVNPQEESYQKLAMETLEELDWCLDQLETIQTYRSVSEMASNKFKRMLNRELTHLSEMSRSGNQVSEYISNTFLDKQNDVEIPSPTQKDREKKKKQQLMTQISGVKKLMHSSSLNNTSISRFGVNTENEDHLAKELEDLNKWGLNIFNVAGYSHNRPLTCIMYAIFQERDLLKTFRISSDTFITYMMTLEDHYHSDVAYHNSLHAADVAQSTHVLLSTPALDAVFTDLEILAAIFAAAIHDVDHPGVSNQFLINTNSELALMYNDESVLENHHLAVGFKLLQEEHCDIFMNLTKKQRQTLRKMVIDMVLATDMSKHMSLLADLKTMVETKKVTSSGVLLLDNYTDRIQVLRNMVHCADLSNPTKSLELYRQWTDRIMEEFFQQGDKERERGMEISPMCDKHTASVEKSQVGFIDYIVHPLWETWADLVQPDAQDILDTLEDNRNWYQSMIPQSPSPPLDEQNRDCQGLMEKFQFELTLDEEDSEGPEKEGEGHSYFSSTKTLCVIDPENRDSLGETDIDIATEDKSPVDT

pIC50 [1]: 8.73
Structure (SMILES): O=C(Nc1nc2ccc(F)cc2s1)c1ccc(OC(F)F)c(OCC2CC2)c1

pIC50 [1]: 9.24
pIC50 [2]: 8.29
Ratio IC50 (Homo sapiens): 8.89
Activity [3]: 2.68 pmol/mL
inhibition [4]: 58.6%
half-life at 20 µM [5]: 0.705 h
CLint at 20 µM [6]: 1.99 L/h/kg
half-life [7]: 9.82 h
Tmax [8]: 1 h
Cmax [9]: 95.5 µg/mL
AUC(0-t) [10]: 594 µg·h/mL
AUC(0-inf) [11]: 800 µg·h/mL
Drug metabolism [12]: Metabolite_Detected
remaining at 20 µM [13]: 36.4%
Structure (SMILES): O=C(Nc1nc2ccccc2s1)c1ccc(OC(F)F)c(OCC2CC2)c1

Drug metabolism [14]: Metabolite_Detected
Structure (SMILES): Nc1ccc(NC(=O)c2ccc(OC(F)F)c(OCC3CC3)c2)cc1S

pIC50 [1]: 8.90
Structure (SMILES): Cc1nc2ccc(NC(=O)c3ccc(OC(F)F)c(OCC4CC4)c3)cc2s1

pIC50 [1]: 8.93
Structure (SMILES): COc1cc2nc(NC(=O)c3ccc(OC(F)F)c(OCC4CC4)c3)sc2cc1OC

pIC50 [1]: 8.06
Structure (SMILES): O=C(Nc1nc2ccc([N+](=O)[O-])cc2s1)c1ccc(OC(F)F)c(OCC2CC2)c1

pIC50 [1]: 9.17
pIC50 [2]: 8.56
Ratio IC50 (Homo sapiens): 4.01
half-life at 20 µM [5]: 1.05 h
CLint at 20 µM [6]: 1.34 L/h/kg
fraction unbound at 5 h [15]: 0.0361
half-life [7]: 22 h
Tmax [8]: 2 h
Cmax [9]: 86.2 µg/mL
AUC(0-t) [10]: 892 µg·h/mL
AUC(0-inf) [11]: 1620 µg·h/mL
Drug metabolism [16]: Metabolite_Detected
Drug metabolism [17]: Metabolite_Detected
remaining at 20 µM [13]: 36.8%
Structure (SMILES): O=C(Nc1ccc2ncsc2c1)c1ccc(OC(F)F)c(OCC2CC2)c1

Structure (SMILES): COc1ccc2nc(NC(=O)c3ccc(OC(F)F)c(OCC4CC4)c3)sc2c1
pIC50 [1]: 8.64

Drug metabolism [14]: Metabolite_Detected
Structure (SMILES): O=C(Nc1ccc2nc(O)sc2c1)c1ccc(OC(F)F)c(OCC2CC2)c1

pIC50 [1]: 8.28
Structure (SMILES): O=C(Nc1nc2ccc(C(F)(F)F)cc2s1)c1ccc(OC(F)F)c(OCC2CC2)c1

pIC50 [1]: 9.12
pIC50 [2]: 8.34
Ratio IC50 (Homo sapiens): 6.05
Activity [3]: 4.45 pmol/mL
inhibition [4]: 67.8%
fold change (FC) [18]: > 2
half-life at 20 µM [5]: 4.13 h
CLint at 20 µM [6]: 0.34 L/h/kg
fraction unbound at 5 h [15]: 0.463
half-life [7]: 22 h
Tmax [8]: 2 h
Cmax [9]: 114 µg/mL
AUC(0-t) [10]: 622 µg·h/mL
AUC(0-inf) [11]: 1040 µg·h/mL
remaining at 20 µM [13]: 84.2%
Structure (SMILES): O=C(Nc1ccc2nc(S)sc2c1)c1ccc(OC(F)F)c(OCC2CC2)c1

Activity [3]: 1.9 pmol/mL
inhibition [4]: 70.3%
half-life at 20 µM [5]: 0.205 h
CLint at 20 µM [6]: 6.85 L/h/kg
fraction unbound at 5 h [15]: 0.0151
half-life [7]: 6.94 h
Tmax [8]: 1 h
Cmax [9]: 109 µg/mL
AUC(0-t) [10]: 449 µg·h/mL
AUC(0-inf) [11]: 500 µg·h/mL
Structure (SMILES): O=C(Nc1c(Cl)cncc1Cl)c1ccc(OC(F)F)c(OCC2CC2)c1 [ROFLUMILAST]

pIC50 [1]: 8.97
Structure (SMILES): COc1cccc2sc(NC(=O)c3ccc(OC(F)F)c(OCC4CC4)c3)nc12

pIC50 [1]: 8.53
Structure (SMILES): CCOc1ccc2nc(NC(=O)c3ccc(OC(F)F)c(OCC4CC4)c3)sc2c1

pIC50 [1]: 8.80
Structure (SMILES): O=C(Nc1nccs1)c1ccc(OC(F)F)c(OCC2CC2)c1

pIC50 [1]: 8.89
Structure (SMILES): N#Cc1ccc2nc(NC(=O)c3ccc(OC(F)F)c(OCC4CC4)c3)sc2c1

pIC50 [1]: 8.91
Structure (SMILES): O=C(Nc1nc2ccc(Cl)cc2s1)c1ccc(OC(F)F)c(OCC2CC2)c1
